The list is not random: actives were taken first. Their share in the collection is about 2.5%.
MC4R barr agon = MC4R agonists recruiting beta-arrestin, primary screen, cell-based, luminescence, agonist arm of biased-ligand search. U2OS MC4R beta-arrestin complementation; percent of melanotan II response, DMSO zero. activation, % at 8.9 µM. 0.98% of 360,000 active;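 active = activation above a per-plate cutoff, the mean activation of sample wells on that plate plus 3 SD, cut at about 8% in these data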
NTR1 ag = agonists of human NTR1, primary screen, imaging, U2OS cells, beta-arrestin-GFP, high content; 0.17% of 330,000 active; AID 493036, 2011; activation, % at 20 µM; Neurotensin receptor type 1 (Homo sapiens), P30989; NTR1-U2OS beta-arrestin-GFP spot imaging, agonist mode;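 active = activation at or above 40% of the spot to cytoplasm intensity ratio, with at least 20 cells analyzed; inconclusive = wells under 20 cells, flagged as cytotoxic or low count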;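 also: 0% = DMSO without peptide and 100% = 100 nM NTR1 peptide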
Target sequence (P30989 whole entry, looked up): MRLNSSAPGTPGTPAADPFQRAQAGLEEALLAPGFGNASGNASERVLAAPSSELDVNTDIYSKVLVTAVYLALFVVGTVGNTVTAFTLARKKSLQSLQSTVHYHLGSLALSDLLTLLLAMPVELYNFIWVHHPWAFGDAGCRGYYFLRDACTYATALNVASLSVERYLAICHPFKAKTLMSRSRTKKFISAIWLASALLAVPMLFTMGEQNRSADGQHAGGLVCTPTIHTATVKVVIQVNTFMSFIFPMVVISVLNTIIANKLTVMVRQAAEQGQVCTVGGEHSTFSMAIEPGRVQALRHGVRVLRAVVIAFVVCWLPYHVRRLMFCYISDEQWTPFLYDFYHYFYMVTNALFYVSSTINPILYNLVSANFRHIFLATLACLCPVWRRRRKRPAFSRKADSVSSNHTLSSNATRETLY
Exocytosis inh = LAMP-1 surface exposure blockers, TALL-104 cells – cell-based, flow cytometry, MLPCN library, primary screen | AID 651702, 2012 | TALL-104 LAMP-1 surface exposure; cells stimulated with thapsigargin and PMA | 0.66% of 360,000 active | inhibition, % at 10 µM;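 active = inhibition above about 55%, limit read from the data; inconclusive = no clear call, values can overlap the other calls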
A1 inh = caspase 3/7 activation in MEF A1-2A-BIM cells, primary screen, A1 inhibitor project, cell-based, luminescence, HTS | Caspase-Glo 3/7 luminescence, 3 h; percent of clofoctol response, vehicle zero | 0.066% of 330,000 active | caspase activation, % (no concentration beside the values);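 active = over half of replicate activation scores above 10%, or exactly half above 10 with the replicate mean above 10; inconclusive = replicate mean below 10 yet half the replicates above 10; inactive = over half of replicates below 10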
HGIII-sPLA2 inh = human group III sPLA2 inhibitors, primary screen, biochemical, QFRET, BODIPY PC-A2 liposome substrate | QFRET BODIPY PC-A2 liposome hydrolysis, fluorescence | AID 743126, 2013 | 0.56% of 370,000 active | inhibition, % at 12.2 µM;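 active = inhibition above mean plus 3 SD of compounds lying within the high and low control bounds, cut at about 19% in these data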;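 also: 0% = median of test compound wells and 100% = no enzyme DMSO wells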
MC4R antag cAMP = MC4R antagonists of cAMP signaling, primary screen, cell-based, TR-FRET, antagonist arm of biased-ligand search | Melanocortin receptor 4 (Homo sapiens), P32245 | MC4R-expressing cells, MTII-stimulated cAMP, LANCE TR-FRET | inhibition, % at 6.5 µM | 0.48% of 360,000 active | AID 540295, 2011;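 active = inhibition above its plate's cutoff, the mean of tested wells on that plate plus 3 SD, cut at about 29% in these data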;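 also: 0% = Melanotan II alone and 100% = Melanotan II plus saturating MCL0020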
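Material: U2OS-MC4R stable cell line | Reagent: Melanotan II challenge after compound preincubation | Doses: One concentration, 6.5 µM nominal | Incubation: 30-min compound preincubation, 1-h Melanotan II challenge, 1-h detection, room temperature | Signal: TR-FRET cAMP assay | Replicates: One well per compound, no replicates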
hGIII sPLA2 conf = human group III sPLA2 inhibitors, confirmation, biochemical, QFRET, triplicate. shares compounds with HGIII-sPLA2 inh. recombinant hGIII-sPLA2, BODIPY PC-A2 QFRET fluorescence. inhibition, % at 12.2 µM. 34% of 2,000 active;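 active = mean inhibition across triplicates above the hit cutoff set in the earlier primary screen, cut at about 19% in these data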;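 also: 0% = enzyme with DMSO and 100% = DMSO wells lacking enzyme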
535nm interf = 535nm fluorescence optical interference, confirmation, artefact control for HGIII-sPLA2 inhibitor project, biochemical, QFRET. shares compounds with HGIII-sPLA2 inh. BODIPY FL product fluorescence interference. inhibition, % at 12.2 µM. 8.5% of 2,000 active. AID 743282, 2014;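 active = average inhibition above the solvent-only control mean plus 3 SD, cut at about 6% in these data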;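 also: 0% = DMSO with substrate plus product and 100% = DMSO with substrate alone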
BODIPY interf DR = 535nm fluorescence optical interference, dose response, artefact control for HGIII-sPLA2 inhibitor project, biochemical, QFRET | shares compounds with HGIII-sPLA2 inh | BODIPY FL product fluorescence interference, cell-free | IC50, µM | 240 tested, under 10 active | AID 743455, 2014;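 active = IC50 at or below 10 µM; inactive = IC50 above 10 µM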
Starred values were filed as active, the others as inactive; u = inconclusive; x = not tested or not shown.

SMILES	MC4R barr agon	NTR1 ag	Exocytosis inh	A1 inh	HGIII-sPLA2 inh	MC4R antag cAMP	hGIII sPLA2 conf	535nm interf	others
CCCCN(CCCC)C(=S)NC(=O)c1ccccc1Cl	0	0	5	0	30*	3	11	-1
O=C(CN(Cc1cccs1)S(=O)(=O)c1ccc(S(=O)(=O)N2CCCCC2)cc1)Nc1ccccc1	-1	3	-4	-1	21*	10	-2	0
CC(=O)O[C@@H]1CCC[C@@]2(C(=O)N(Cc3ccccc3)c3ccc(-c4c(C)noc4C)cc32)[C@H]1NC(=O)CCc1ccccc1	x	x	x	x	-21	x	x	x
Cc1cccc(/C=N/Nc2ccc3ccccc3n2)c1	-2	14	-2	-9	23*	-2	-20	-6
Cc1occc1C(=O)N/N=C/c1c(O)ccc2ccccc12	1	1	26	-1	23*	-1	-1	2
NC(=O)CC(NC(=O)Cc1ccc(Br)cc1)c1ccc(NC2CCCCCC2)c([N+](=O)[O-])c1 (stereo unspecified)	-2	30	4	0	-1	6	x	x
CC(OC(=O)c1nn(C)c(=O)c2ccccc12)C(=O)NC1CCCCC1C (stereo unspecified)	0	-1	-2	0	19*	2	-2	-5
C=CC[n+]1c(-c2ccccc2)csc1NC(C)(C)C	-1	-1	-3	0	19*	5	21*	-4
CCOc1ccc(CSC(=N)N)cc1Cl	4	-1	2	-1	26*	8	8	-8
c1ccc(CCn2nnc(-c3ccc(N4CCOCC4)cc3)n2)cc1	x	x	x	x	8	x	x	x
COc1cccc(-c2cnc3c(NC=O)cc(-c4ccncc4)cn23)c1	5	x	14	x	4	-25	x	x
FC(F)(F)c1cccc(CC2CN(Cc3ccccc3)Cc3ccccc3N2c2cc(Cl)cc(Cl)c2)c1 (stereo unspecified)	2	x	-1	x	27*	7	-4	3
COc1ccc2[nH]c(N=Nc3ccccc3C)c(O)c2c1	0	9	u	-1	25*	11	10	2
COc1ccc(NC(=S)NC(NC(=O)c2cccc(Cl)c2)C(Cl)(Cl)Cl)c([N+](=O)[O-])c1 (stereo unspecified)	0	14	1	x	29*	-1	52*	12*
O=C(CCn1nnc2ccccc21)N1CCN(c2ccc(F)cc2)CC1	x	x	x	x	3	x	x	x
O=C1Nc2cc(C(=O)NCCCN3CCOCC3)ccc2S/C1=C/c1ccccc1F	-3	0	7	1	-15	0	x	x
C=CCS/C(N)=N\N=C\c1c(O)ccc2ccccc12	-2	4	-2	-2	20*	12	29*	2	BODIPY interf DR=>122
COc1ccc2cc1Oc1ccc(cc1)C[C@H]1c3c(cc(OC)c4c3Oc3c(ccc5c3[C@H](C2)N(C)CC5)O4)CCN1C	4	29	9	-1	x	5	x	x
CCN(CC)C(=O)/C=C/c1ccccc1	-3	0	1	-3	20*	6	-3	-4
O=S(=O)(c1ccc(-c2n[nH]c(=S)o2)cc1)N1CCCC1	-1	10	-5	1	21*	-1	18	-3
Cc1ccc2nc(-c3cccc(Cl)c3)c(Cc3ccccc3C(F)(F)F)n2c1	x	x	x	x	0	x	x	x
O=C1c2ccccc2C(=O)N1CCSc1n[nH]c(=S)s1	-1	0	-8	-2	20*	6	25*	5
COc1ccc(C(C(=O)N(C)C2CCCC2)N(Cc2ccc(F)cc2)C(=O)c2csc(-c3ccccc3)n2)cc1OC (stereo unspecified)	x	x	x	x	-4	x	x	x
C=CCn1c(O)c(N=NC(=S)Nc2ccccc2F)c2ccccc21	-3	5	2	1	20*	-10	32*	13*
COC(=O)[C@]12C[C@H](CC(=O)NCCc3ccccc3OC)C(=O)N(Cc3ccc4c(c3)OCO4)C1=C[C@H](COCc1ccccc1)O[C@@H]2C	x	x	x	x	-4	x	x	x
SMILES	MC4R barr agon	NTR1 ag	Exocytosis inh	A1 inh	HGIII-sPLA2 inh	MC4R antag cAMP	hGIII sPLA2 conf	535nm interf	others
CCCCN(CC)S(=O)(=O)c1ccc(C(=O)N=c2sc3cc(NC(C)=O)ccc3n2C)cc1	3	0	0	1	20*	11	-28	-13
CNC(=S)NNC(=O)Cc1ccc(O)cc1	1	0	-1	1	26*	-8	6	-3
c1cc2c3c(cccc3c1)NC1(CCCC1)N2	-2	x	1	x	24*	1	20*	3
Fc1ccc(CN2CCN(c3ncc(Cc4ccccc4)cn3)CC2)c(Cl)c1	x	x	x	x	0	x	x	x
CC(C)[C@H]1/C(=C/C2CC2)N2C(=O)C[C@@H](c3ccccc3)N=C2N1Cc1ccc2c(c1)OCO2	x	x	x	x	2	x	x	x
CC[C@H]1/C(=C/c2ccccc2)N2C(=O)C[C@H](c3ccccc3)N=C2N1C	x	x	x	x	-4	x	x	x
COc1cc(OC)c(C2Nc3cccc4cccc(c34)N2)c(OC)c1	-3	9	76*	0	22*	-22	37*	-3	BODIPY interf DR=>122
COC(=O)C1CN(C2CCCC2)CCS(=O)(=O)N1Cc1ccc(C)cc1 (stereo unspecified)	x	x	x	x	1	x	x	x
CCOc1cccc(NCc2cc3c(C(C)(C)C)nn(-c4ccccc4)c3[nH]c2=O)c1	2	17	1	1	-34	5	x	x
C[C@@H]1CN([C@@H](C)CO)C(=O)CCCn2cc(nn2)CO[C@H]1CN(C)C(=O)Nc1ccc2c(c1)OCO2	x	x	x	x	7	x	x	x
CC(=O)C1=C(C)Nc2ncnn2C1c1ccc(F)cc1 (stereo unspecified)	-1	0	-23	0	22*	-1	11	-5
Cc1ccc(C2CCC3(CCC(=O)N3CCOC(=O)Nc3ccc(Br)cc3)CC2)cc1 (stereo unspecified)	x	x	x	x	4	x	x	x

Screening results as filed in PubChem.
